Bioassay records deposited in PubChem by The Scripps Research Institute Molecular Screening Center.
PRMT1 FP inh: blocks human protein arginine methyltransferase 1; Q99873; recombinant PRMT1, activity-based probe fluorescence polarization; inhibition, % at 2.79 µM; actives 1.3% (n = 370,000);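 active means inhibition above about 21% made by adding two undisclosed values, limit read from the data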
Target sequence (Q99873 whole entry, looked up): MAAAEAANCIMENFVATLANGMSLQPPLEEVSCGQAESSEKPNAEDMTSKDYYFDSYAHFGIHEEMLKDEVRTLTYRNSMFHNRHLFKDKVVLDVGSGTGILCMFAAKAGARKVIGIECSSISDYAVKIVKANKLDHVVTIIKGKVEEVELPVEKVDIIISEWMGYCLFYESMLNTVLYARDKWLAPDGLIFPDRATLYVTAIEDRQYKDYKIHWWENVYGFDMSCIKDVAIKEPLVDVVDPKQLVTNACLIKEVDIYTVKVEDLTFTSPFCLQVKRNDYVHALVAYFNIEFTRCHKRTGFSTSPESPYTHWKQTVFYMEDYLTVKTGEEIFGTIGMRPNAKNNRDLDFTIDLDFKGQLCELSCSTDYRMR
SIAE primary: human SIAE inhibition, primary screen; actives 0.69% (n = 370,000); SIAE FP-Rh probe binding, fluorescence polarization; Q9HAT2; inhibition, % at 9.66 µM;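 active means inhibition above a cutoff: mean of compounds within the control limits plus 3 SD of those, cut at about 17% in these data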;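 further: 0% = plate median of compound wells and 100% = probe without SIAE protein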
rCAG RNA binder: r(CAG) repeat RNA binding; TO-PRO-1 dye displacement fluorescence; inhibition, % at 3 µM; actives 1.3% (n = 370,000); AID 651821;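 active means inhibition above the plate cutoff, the mean of all test compounds on that plate plus 3 SD, cut at about 35% in these data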;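 further: 0% = DMSO alone and 100% = 100 µM mitoxantrone as full dye displacement; higher means more dye released from RNA so lower well fluorescence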
HTRA1 inh: inhibitors of human serine peptidase HTRA1. recombinant HTRA1, FP-rhodamine activity-based probe, fluorescence polarization. Q92743. inhibition, % at 5.96 µM. actives 0.5% (n = 340,000); in the data active means inhibition above about 36%;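 further: 0% = enzyme with DMSO and 100% = wells lacking enzyme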
mABHD4 FP: inhibitors of mouse ABHD4 | Q8VD66 | purified mABHD4, FP-Rh probe fluorescence polarization | inhibition, % at 8.92 µM | actives 0.54% (n = 370,000);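 active means inhibition exceeding the mean over every tested compound plus 3 SD, cut at about 30% in these data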;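 further: 0% = plate median of compound wells and 100% = S159A mutant with DMSO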
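Test system: mouse ABHD4 enzyme, wild type. Reagent: FP-Rh fluorescent activity-based probe, added after compound pre-incubation. Timing: pre-incubation 45 min, probe exposure 60 min, at 25 °C. Technique: FP readout, ex 525 nm / em 598 nm. Benchmarks: high control S159A mutant with DMSO, low control median of compound wells.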
SIAE inh conf: confirmation of human SIAE inhibitors | shares compounds with SIAE primary | actives 13% (n = 2,300) | AID 1117263 | inhibition, % at 9.66 µM | SIAE FP-Rh activity-based probe, fluorescence polarization;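 active means mean inhibition of the replicates above the hit cutoff set in the primary screen, cut at about 17% in these data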;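 further: 0% = SIAE with DMSO and probe and 100% = probe without SIAE; inhibitors lower polarization as more probe stays unbound to SIAE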
An asterisk follows results filed as active; · = no result given. A selection: hits, their analogues and other compounds. The true share with any hit is near 3.3%.

SMILES	PRMT1 FP inh	SIAE primary	rCAG RNA binder	HTRA1 inh	mABHD4 FP	SIAE inh conf
Oc1ccc(/C=N/Nc2ccc3ccccc3c2)c(O)c1	9	21*	27	28	17	17
Cc1cccc(N2C(=O)C(O)=C(C(=O)c3cccs3)C2c2ccc(F)cc2)n1 (stereo not drawn)	1	0	3	7	10	·
COc1cc(C(=O)Nc2ccc(N3CCN(C(=O)c4ccc(C)cc4)CC3)cc2)cc(OC)c1OC	2	21*	-4	2	1	6
COC(=O)[C@]12C[C@H](CC(=O)N3CCOCC3)C(=O)N(CCC3=CCCCC3)C1=C[C@H](C(C)C)O[C@@H]2C1CC1	1	-1	3	·	-2	·
CC(C(=O)NCc1ccccc1Cl)n1cc([N+](=O)[O-])cn1 (stereo not drawn)	1	-8	-4	6	1	·
CCOc1ccc(NC(=O)C/C(C)=N/NC(=O)c2cnccn2)cc1	0	20*	-2	4	-5	0
CCN(C[C@@H]1[C@@H](c2ccccc2)[C@H](CO)N1S(C)(=O)=O)C(=O)C1CCC1	-3	3	0	·	1	·
COc1cc(/C=N/Nc2nc(N3CCCC3)nc(N3CCCC3)n2)ccc1O	1	6	-4	2	11	·
O=C1CC(c2ccccc2)Oc2cc(O)cc(O)c21 (stereo not drawn)	3	1	3	-3	-2	·
CCN(CC)CCCN(C(=O)c1ccc(F)cc1)c1nc(-c2ccc(OC)cc2)cs1	-4	24*	5	-2	2	4
Cc1ccc(C(=O)NCc2cccc(C(F)(F)F)c2)cc1S(=O)(=O)N1CCCCC1	-2	25*	-4	-7	-1	3
CC(=O)c1ccc(N2CCN(c3ccccc3O)CC2)c([N+](=O)[O-])c1	8	31*	3	3	9	-2
CN(Cc1cccnc1)C(=O)CNC(=O)COc1ccccc1	0	-5	0	-2	3	·
Oc1ccccc1C=NNC(=S)NN=Cc1ccccc1O	3	42*	27	32	28	52*
COc1cccc(C(=O)n2ccc3ccc(-c4ccc5ccn(Cc6ccc(C#N)cc6)c5c4)cc32)c1	6	-5	24	·	-14	·
O=[N+]([O-])c1ccc(-c2ccc(/C=N/O)o2)cc1	3	25*	15	·	-3	2
Cc1ccc(NCSc2ccc(Cl)cc2)cc1	1	6	3	5	5	·
O=C(C1CC1)N1CCN(c2ccc(O)cc2)CC1	7	19*	0	1	19	4
CC1CCCC(NC(=O)CSc2nnc(-c3cccnc3)o2)C1C (stereo not drawn)	0	6	4	9	-4	·
O=[N+]([O-])c1ccc(NCCCO)c(S(=O)(=O)N2CCOCC2)c1	0	0	1	3	1	·
O=C1C=C(c2cccc(CO)c2)C[C@@H](c2ccc(F)cc2)C1	-3	1	-5	-8	0	·
O=c1oc2cc(O)ccc2cc1-c1nc2c(s1)CCc1ccccc1-2	18	19*	-46	-2	13	-7
Cc1cc(Br)cn2c(Cc3cccc(Cl)c3)c(C3CCCCC3)nc12	0	5	9	·	-20	·
NC(=O)c1ccc(Cc2ncc(C(F)(F)F)cc2Cl)s1	0	0	-1	-12	-3	·
CCCCn1c(N)c(N(C)C(=O)c2ccc(-n3cccn3)cc2)c(=O)[nH]c1=O	2	5	2	1	-2	·
C/C(=N\NC(=S)NC(C)C)c1cccc([N+](=O)[O-])c1	-1	20*	-5	6	1	-1
Cc1ccccc1NC(=S)N1CCN(c2ccccc2)CC1	-3	18*	0	8	-1	3
C=CCNc1nc(NCc2ccc(NC(C)=O)cc2)c2sc(-c3ccccc3)cc2n1	-3	39*	5	·	25	37*
C=CCN1[C@H](Cc2ccccc2)COc2cc(F)ccc2S1(=O)=O	-3	-5	-3	·	-3	·
CNC(=O)c1c(NC(=O)c2ccc(S(=O)(=O)N3CCCC3)cc2)sc2c1CCN(C(C)C)C2	-7	5	-5	·	-3	·
